The term MIC denotes the smallest concentration in the dilution series that meets the test's criterion for growth inhibition.

This note sets out measurements from ChEMBL document CHEMBL1275420, “Transfer of embB codon 306 mutations into clinical Mycobacterium tuberculosis strains alters susceptibility to ethambutol, isoniazid, and rifampin” (2008).

Structures are written as SMILES. In brackets after ≈: the same amount, converted by molar mass. Activity calls are given as the source filed them.

Test [1] concerns Mycobacterium tuberculosis. Briefly: Antimycobacterial activity against rifampin, ethambutol resistant Mycobacterium tuberculosis isolate 30167 at 37 degC after 3 to 4 weeks by radiometric Bactec 460TB method. It counts as functional.
For test [2], the system named is Mycobacterium tuberculosis. Kind of test: Antimycobacterial activity against isoniazid, rifampin, ethambutol resistant Mycobacterium tuberculosis isolate NJT5310 expressing embB codon 306 ATG-GTG mutant at 37 degC after 3 to 4 weeks by radiometric Bactec 460TB method. In kind it is functional.
The subject of test [3] is Mycobacterium tuberculosis. Kind of test: Antimycobacterial activity against isoniazid, rifampin, ethambutol resistant Mycobacterium tuberculosis isolate NJT5310 expressing embB codon 306 ATG-CTG mutant at 37 degC after 3 to 4 weeks by radiometric Bactec 460TB method. It counts as functional.
Test [4] has as its system Mycobacterium tuberculosis. Briefly: Antimycobacterial activity against Mycobacterium tuberculosis isolate NJT210 expressing embB codon 306 ATC-ATG mutant at 37 degC after 10 to 11 days by radiometric Bactec 460TB method. It counts as functional.
The test system of test [5] is Mycobacterium tuberculosis. Kind of test: Antimycobacterial activity against Mycobacterium tuberculosis isolate NJT210 expressing embB codon 306 ATA mutant at 37 degC after 10 to 11 days by radiometric Bactec 460TB method. It counts as functional.
Test [6] relates to Mycobacterium tuberculosis. Kind of test: Antimycobacterial activity against isoniazid, rifampin, ethambutol resistant Mycobacterium tuberculosis isolate NJT5310 expressing embB codon 306 ATG-ATC mutant at 37 degC after 3 to 4 weeks by radiometric Bactec 460TB method. It counts as functional.
Test [7] has as its system Mycobacterium tuberculosis. Briefly: Antimycobacterial activity against Mycobacterium tuberculosis isolate NJT210 expressing embB codon 306 CTG mutant at 37 degC after 10 to 11 days by radiometric Bactec 460TB method. It counts as functional.
Test [8] relates to Mycobacterium tuberculosis. Briefly: Antimycobacterial activity against rifampin, ethambutol resistant Mycobacterium tuberculosis isolate A2558 at 37 degC after 3 to 4 weeks by radiometric Bactec 460TB method. In kind it is functional.
Test [9] concerns Mycobacterium tuberculosis. Kind of test: Antimycobacterial activity against Mycobacterium tuberculosis isolate NJT210 expressing embB codon 306 ATC mutant at 37 degC after 10 to 11 days by radiometric Bactec 460TB method. It counts as functional.
The subject of test [10] is Mycobacterium tuberculosis. Kind of test: Antimycobacterial activity against Mycobacterium tuberculosis isolate NJT210 expressing embB codon 306 CTG-ATG mutant at 37 degC after 10 to 11 days by radiometric Bactec 460TB method. In kind it is functional.
Test [11] deals with Mycobacterium tuberculosis. Briefly: Antimycobacterial activity against isoniazid, rifampin, ethambutol resistant Mycobacterium tuberculosis isolate NJT5310 expressing embB codon 306 ATG mutant at 37 degC after 3 to 4 weeks by radiometric Bactec 460TB method. It counts as functional.
Test [12] has as its system Mycobacterium tuberculosis. Kind of test: Antimycobacterial activity against Mycobacterium tuberculosis isolate NJT210 expressing embB codon 306 GTG mutant at 37 degC after 10 to 11 days by radiometric Bactec 460TB method. It counts as functional.
Test [13] has as its system Mycobacterium tuberculosis. Kind of test: Antimycobacterial activity against rifampin, ethambutol resistant Mycobacterium tuberculosis isolate NJT30167 expressing embB codon 306 ATG mutant at 37 degC after 3 to 4 weeks by radiometric Bactec 460TB method. In kind it is functional.
The subject of test [14] is Mycobacterium tuberculosis. Kind of test: Antimycobacterial activity against isoniazid, rifampin, ethambutol resistant Mycobacterium tuberculosis isolate NJT5310 expressing embB codon 306 ATG-ATA mutant at 37 degC after 3 to 4 weeks by radiometric Bactec 460TB method. In kind it is functional.
Test [15] has as its system Mycobacterium tuberculosis. Briefly: Antimycobacterial activity against isoniazid, rifampin, ethambutol resistant Mycobacterium tuberculosis isolate 5310 at 37 degC after 3 to 4 weeks by radiometric Bactec 460TB method. It counts as functional.
The subject of test [16] is Mycobacterium tuberculosis. Kind of test: Antimycobacterial activity against ethambutol resistant Mycobacterium tuberculosis isolate NJT210EMB-R-C3 assessed as bacterial colony formation at 37 degC after 10 to 11 days by radiometric Bactec 460TB method. In kind it is functional.
For test [17], the system named is Mycobacterium tuberculosis. Kind of test: Antimycobacterial activity against rifampin, ethambutol resistant Mycobacterium tuberculosis isolate 5041 at 37 degC after 3 to 4 weeks by radiometric Bactec 460TB method. In kind it is functional.
Test [18] deals with Mycobacterium tuberculosis. Kind of test: Antimycobacterial activity against ethambutol resistant Mycobacterium tuberculosis isolate NJT210EMB-R-C2 assessed as bacterial colony formation at 37 degC after 10 to 11 days by radiometric Bactec 460TB method. It counts as functional.
In test [19] the test system is Mycobacterium tuberculosis. Kind of test: Antimycobacterial activity against ethambutol resistant Mycobacterium tuberculosis isolate NJT210EMB-R-C1 assessed as bacterial colony formation at 37 degC after 10 to 11 days by radiometric Bactec 460TB method. It counts as functional.
The test system of test [20] is Mycobacterium tuberculosis. Briefly: Antimycobacterial activity against Mycobacterium tuberculosis isolate NJT210 expressing embB codon 306 CTG mutant assessed as bacterial growth rate at 0.03 ug/ml by radiometric Bactec 460TB method. In kind it is functional, organism-based. The essentials: (§1)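 Sub-MIC growth curves in Bactec 12B vials with isoniazid (strain 210 vs NJT210CTG also rifampin) at several sub-MIC levels. The daily growth index was followed. No-drug controls were inoculated at 1:100 dilution. Values are means and standard deviations of three independent experiments.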

The subject of test [21] is Mycobacterium tuberculosis. Briefly: Antimycobacterial activity against Mycobacterium tuberculosis isolate NJT210 expressing embB codon 306 CTG mutant assessed as bacterial growth rate at 0.04 ug/ml by radiometric Bactec 460TB method. It counts as functional, organism-based. Put shortly:
as §1

Test [22] deals with Mycobacterium tuberculosis. Briefly: Antimycobacterial activity against ethambutol-susceptible and rifampin-resistant Mycobacterium tuberculosis isolate NJT30167 expressing embB codon 306 ATG assessed as bacterial growth rate at sub MIC compound concentration by radiometric Bactec 460TB method. In kind it is functional, organism-based. Put shortly: as §1

Regarding `CC[C@@H](CO)NCCN[C@@H](CC)CO` [ETHAMBUTOL], the MIC in [1] amounted to 20 µg/mL (≈ 97.9 µM); in test [2], 28 µg/mL (≈ 137 µM); in test [3], 20 µg/mL (≈ 97.9 µM); in [4] it was 2 µg/mL (≈ 9.79 µM); in test [5], 7 µg/mL (≈ 34.3 µM); in [6], 16 µg/mL (≈ 78.3 µM). In addition, the MIC in test [7] was 8.5 µg/mL (≈ 41.6 µM); in test [8], 5 µg/mL (≈ 24.5 µM); in test [9], 7 µg/mL (≈ 34.3 µM); in test [10], 2 µg/mL (≈ 9.79 µM); in test [11] it was 3 µg/mL (≈ 14.7 µM); in test [12] it was 14 µg/mL (≈ 68.5 µM). In addition, the MIC in test [13] turned out to be 3 µg/mL (≈ 14.7 µM); in test [14], 16 µg/mL (≈ 78.3 µM); in test [15], 28 µg/mL (≈ 137 µM); in test [16], 8 µg/mL (≈ 39.2 µM); in test [17] it was 8 µg/mL (≈ 39.2 µM); in test [18], 14 µg/mL (≈ 68.5 µM). Besides, the MIC in test [19] came out at 14 µg/mL (≈ 68.5 µM).
Consider `NNC(=O)c1ccncc1` [ISONIAZID], for which the MIC came to 0.07 µg/mL (≈ 0.51 µM) in test [1]; 2.5 µg/mL (≈ 18.2 µM) in test [2]; 2.5 µg/mL (≈ 18.2 µM) in test [3]; 0.05 µg/mL (≈ 0.365 µM) in test [4]; 0.05 µg/mL (≈ 0.365 µM) in [5]; 2.5 µg/mL (≈ 18.2 µM) in test [6]. In addition, the MIC in test [7] came to 0.05 µg/mL (≈ 0.365 µM); in [9], 0.05 µg/mL (≈ 0.365 µM); in test [10], 0.05 µg/mL (≈ 0.365 µM); in test [11] it was 2.5 µg/mL (≈ 18.2 µM); in test [12], 0.05 µg/mL (≈ 0.365 µM); in test [13] it was 0.07 µg/mL (≈ 0.51 µM). In addition, the MIC in test [14] came out at 2.5 µg/mL (≈ 18.2 µM); in test [15], 2.5 µg/mL (≈ 18.2 µM); in test [16] it was 0.05 µg/mL (≈ 0.365 µM); in test [18], 0.05 µg/mL (≈ 0.365 µM); in test [19], 0.05 µg/mL (≈ 0.365 µM). Further, the outcome in test [20] and in test [21] was inactive. Also, the outcome in test [22] was Active.
On to `CO[C@H]1/C=C/O[C@@]2(C)Oc3c(C)c(O)c4c(O)c(c(/C=N/N5CCN(C)CC5)c(O)c4c3C2=O)NC(=O)/C(C)=C\C=C\[C@H](C)[C@H](O)[C@@H](C)[C@@H](O)[C@@H](C)[C@H](OC(C)=O)[C@@H]1C` [RIFAMPIN], for which the MIC in test [1] is above 240 µg/mL; in [2], above 240 µg/mL; in test [3] it was above 240 µg/mL; in test [4] it was 0.05 µg/mL (≈ 0.0608 µM); in test [5], 0.05 µg/mL (≈ 0.0608 µM); in test [6], above 240 µg/mL. In addition, the MIC is 0.05 µg/mL (≈ 0.0608 µM) in [7]; 0.05 µg/mL (≈ 0.0608 µM) in test [9]; 0.05 µg/mL (≈ 0.0608 µM) in [10]; above 240 µg/mL in test [11]; 0.05 µg/mL (≈ 0.0608 µM) in test [12]; above 240 µg/mL in [13]. The MIC was above 240 µg/mL in test [14]; above 240 µg/mL in test [15]; 0.05 µg/mL (≈ 0.0608 µM) in [16]; 0.05 µg/mL (≈ 0.0608 µM) in test [18]; 0.05 µg/mL (≈ 0.0608 µM) in test [19]. Further, in [21], the outcome was inactive.
